Assay outcomes as filed in PubChem BioAssay.
CSN inh = CSN deneddylation inhibition. Q92905. Purified CSN, SCF-Nedd8-OG deneddylation, fluorescence polarization. inhibition, % at 12.5 µM. hit rate 0.38% among 360,000. AID 651999;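 active = pattern-corrected inhibition above about 35%, with an unprinted fluorescence ratio check between 0.5 and 1.5, limit read from the data, passing the limit was not always enough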
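Material: purified human Csn5 enzyme expressed in HEK293T cells / Medium: Tris buffer pH 7.5, NaCl, DTT, Tween-20, trehalose, ovalbumin / Compound dosing: 12.5 µM single point / Schedule: 90 min incubation of compound, enzyme and substrate at room temperature / Signal: fluorescence polarization of the substrate / Control set: no-enzyme wells high, enzyme-with-substrate wells low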
IDE act = boosts human insulin-degrading enzyme activity in HEK cells; activation, % at 5.96 µM; hit rate 0.073% among 340,000; FAbeta-B cleavage, fluorescence polarization; 0% vehicle, 100% cell-free pure enzyme wells; P14735;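 active = activation above the mean of all tested compounds plus 3 SD, set per screening campaign, cut at about 17% in these data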
HNF4A DNA FP = change in binding of human HNF4 alpha to DNA | P41235 | HNF4a-FITC DNA binding, fluorescence polarization, 1 h | activity change, % at 10 µM | hit rate 0.3% among 360,000 | AID 1224865; in the data active = activity change above about 30%, passing the limit was not always enough
Target sequence (P41235 whole entry, looked up): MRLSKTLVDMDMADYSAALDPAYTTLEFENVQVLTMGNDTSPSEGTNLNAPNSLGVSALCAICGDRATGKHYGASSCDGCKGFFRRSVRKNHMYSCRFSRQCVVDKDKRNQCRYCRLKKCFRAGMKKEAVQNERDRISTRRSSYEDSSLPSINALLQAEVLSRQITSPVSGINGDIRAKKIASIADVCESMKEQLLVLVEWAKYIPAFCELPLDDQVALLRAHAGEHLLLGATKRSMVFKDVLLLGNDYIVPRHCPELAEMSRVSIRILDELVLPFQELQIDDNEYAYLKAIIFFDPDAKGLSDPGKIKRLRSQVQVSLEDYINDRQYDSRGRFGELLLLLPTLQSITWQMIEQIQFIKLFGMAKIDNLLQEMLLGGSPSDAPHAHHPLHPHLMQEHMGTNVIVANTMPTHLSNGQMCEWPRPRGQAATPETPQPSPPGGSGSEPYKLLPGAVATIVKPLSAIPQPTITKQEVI
Tb MetRS inh = Trypanosoma brucei MetRS inhibition. AID 624268. inhibition, % at 11.9 µM. hit rate 0.4% among 360,000. purified T. brucei MetRS, ATP depletion, Kinase-Glo luminescence;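 active = inhibition above a per-plate cutoff of the control wells' mean inhibition plus 3 SD, cut at about 5.5% in these data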
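Dosing: 11.9 µM single point; system: parasite MetRS enzyme; technique: luminescence of leftover ATP; times: 15 min enzyme-compound preincubation, 2 h reaction, 10 min detection, 25 °C; replicates: each compound tested once; read-out basis: percent inhibition relative to median high and low control wells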
TPT1 inhibitor = inhibitors of Candida albicans tRNA 2'-phosphotransferase TPT1; recombinant caTPT1, FP RNA substrate dephosphorylation; inhibition, % at 5 µM; hit rate 0.81% among 300,000; AID 1962;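 active = inhibition above the mean of all tested compounds plus 3 SD, set per screening campaign, cut at about 24% in these data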
IDE inh = cellular human IDE inhibition; inhibition, % at 5.59 µM; hit rate 0.41% among 320,000; P14735; HEK cells, FAbetaB cleavage, fluorescence polarization;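 active = percent inhibition above the average of all tested compounds plus 3 SD, set per screening campaign, cut at about 16% in these data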;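 also: IDE supplied by intact live HEK cells; FP after avidin binding of uncleaved biotin substrate so inhibition keeps polarization high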
TPT1 inh confirm = confirmation of Candida albicans TPT1 inhibitors; shares compounds with TPT1 inhibitor; recombinant caTPT1, fluorescence polarization, RNase T1 coupled; inhibition, % at 5 µM; hit rate 74% among 2,400; AID 2149;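 active = inhibition above the primary screen limit, the mean inhibition of all tested compounds plus 3 SD, cut at about 25% in these data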
RNase T1 counter = blocks Aspergillus oryzae RNase T1, a TPT1 counter-screen | hit rate 83% among 2,400 | shares compounds with TPT1 inhibitor | inhibition, % at 5 µM | AID 2153 | RNase T1 cleavage, fluorescence polarization, 1536-well;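 active = inhibition above the solvent-only control well mean plus 3 SD, limit set per screening run, cut at about 23% in these data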;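 also: inhibitors block cleavage so intact labeled substrate keeps polarization high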
IDE inh confirm = confirmation of human insulin-degrading enzyme inhibitors in cells | shares compounds with IDE inh | HEK cells, FAbetaB cleavage, fluorescence polarization | inhibition, % at 5.59 µM | hit rate 51% among 1,200 | AID 435028;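 active = mean inhibition across triplicate wells above the cutoff set by the earlier primary insulin-degrading enzyme screen, cut at about 16% in these data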
HEK293 tox = HEK cell cytotoxicity, counter-screen for IDE inhibitors; shares compounds with IDE inh; AID 449730; HEK293 cytotoxicity, ATP luminescence; hit rate 28% among 1,200; inhibition, % at 5.59 µM; in the data active = inhibition above about 22%
Each line names hits and unclear results; the compound was inactive in the other large screens (follow-up assays come after a bar, where shown). Compounds with a hit are over-represented: about 1.7% of the library has one in this group of screens.

C/C(=N/NC(=O)c1ccncc1)c1cc2ccc(O)cc2oc1=O	TPT1 inhibitor 59.5, IDE inh 20.8 | TPT1 inh confirm inactive | RNase T1 counter inactive | IDE inh confirm 25.9 | HEK293 tox inactive
CCc1nc(SCC(=O)Nc2nc3c(s2)CCCC3)c2ccccc2n1	IDE inh 31 | IDE inh confirm inactive | HEK293 tox inactive
C[C@H](O)[C@@H]1C(=O)N2CCc3c([nH]c4ccccc34)[C@@H]2C[C@@H]1N(C)C(=O)Nc1cccc2ccccc12	none (no result: IDE act, TPT1 inhibitor, IDE inh)
O=C1/C(=C\c2cc([N+](=O)[O-])ccc2O)SC(=S)N1Cc1ccc(Cl)cc1	TPT1 inhibitor 43, IDE inh 40 | TPT1 inh confirm 47 | RNase T1 counter 57 | IDE inh confirm 130 | HEK293 tox inactive
Cc1nc2ccccc2n1-c1ccccc1	none
CCOc1ccc2[nH]c3c(N4CCN(c5ccccn5)CC4)ncnc3c2c1	IDE inh 25 | IDE inh confirm inactive | HEK293 tox 26
CC(=Nc1ccccc1)c1sc2ccccc2c1O	TPT1 inhibitor 31, IDE inh 20 | TPT1 inh confirm 51 | RNase T1 counter 67 | IDE inh confirm 51 | HEK293 tox inactive
O=C(Nc1ccc(-c2cn3ccsc3n2)cc1)c1ccc(F)c(S(=O)(=O)N2CCOCC2)c1	IDE inh 21 | IDE inh confirm inactive | HEK293 tox 58
CCN(CC)c1ccc(/C=C(/C#N)c2nc3ccccc3[nH]2)c(OC(C)C)c1	TPT1 inhibitor 163, IDE inh 141 | TPT1 inh confirm 163 | RNase T1 counter 149 | IDE inh confirm 149 | HEK293 tox 32
COc1ccc(-c2csc(NC(=O)CCNC(=O)c3ccco3)n2)cc1	none (no result: IDE act, TPT1 inhibitor, IDE inh)
OC1Cc2ccccc2C1Nc1cccc(C(F)(F)F)c1 (stereo not given)	none (no result: TPT1 inhibitor, IDE inh)
COc1ccc(/C=c2\s/c(=C/C(=O)c3ccc(C)cc3)[nH]c2=O)cc1OC	HNF4A DNA FP 67, TPT1 inhibitor 103, IDE inh 79 | TPT1 inh confirm 117 | RNase T1 counter 115 | IDE inh confirm 78 | HEK293 tox inactive
Cn1c(=O)c2ncn(CC(=O)N/N=C/c3ccco3)c2n(C)c1=O	none
CN1/C(=C\C=O)C(C)(C)c2ccccc21	none
CC(NC(=O)c1ccc(OC2CCN(Cc3ccccn3)CC2)cc1)c1nccs1 (stereo not given)	none
O=C(O)c1ccc(COc2ccccc2/C=C2\NC(=O)N(Cc3ccc(F)cc3)C2=O)cc1	none
CCN1C(=O)[C@@H]2Cc3c([nH]c4ccccc34)C(c3ccc(OC)cc3)N2C1=S (stereo not given in full)	HNF4A DNA FP 43, TPT1 inhibitor 65, IDE inh 41 | TPT1 inh confirm 48 | RNase T1 counter 60 | IDE inh confirm 20 | HEK293 tox 61
CC1=NN(c2ccccc2)C(=O)/C1=C/C=C/C=C/N(C)C	TPT1 inhibitor 124, IDE inh 18 | TPT1 inh confirm 94 | RNase T1 counter 102 | IDE inh confirm inactive | HEK293 tox 27
CCn1cc(S(=O)(=O)Nc2cc(F)ccc2C)cn1	none
O=C1/C(=C/c2ccccc2)Nc2ccccc21	TPT1 inhibitor 62.8, IDE inh 27.9 | TPT1 inh confirm 63.6 | RNase T1 counter 69.7 | IDE inh confirm 32.0 | HEK293 tox inactive
